In ChEMBL document CHEMBL4020730, “Synthesis and biological evaluation of selective tubulin inhibitors as anti-trypanosomal agents” (Bioorg Med Chem, 2017):

Assays:
[1] = system: Trypanosoma brucei brucei; assay: Anti-parasitic activity against bloodstream form of Trypanosoma brucei brucei Lister 427 after 48 hrs by MTS assay; format: functional; details: Lister 427, 48 h
Procedure, shortened: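 Bloodstream-form parasites grown in HMI-9 with 10% FBS at 37 °C, 7.5% CO2. 5,000 cells per well exposed to a range of compound concentrations, 0.1% DMSO, for 48 hrs at 37 °C. MTS (5% PMS) then added for 3 hrs at 37 °C, formazan read at 490 nm. Quadruplicate data normalized and fitted to a dose-response curve for IC50.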

HEK293 = assay: Cytotoxicity against HEK293 cells assessed as reduction in cell viability after 48 hrs by MTT assay; format: cell-based; details: Homo sapiens, HEK293, 48 h
Procedure, shortened: (§1)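 Cells kept in RPMI1640 with 10% heat-inactivated FBS, L-glutamine, pyruvate and pen-strep at 37 °C, 5% CO2. 3000 cells per well seeded for 24 hrs, then given a range of compound concentrations (DMSO final ≤0.1%) for 48 hrs. 0.5 mg/ml MTT for 2 hrs at 37 °C, dye dissolved in DMSO, absorbance at 570 nm. Quadruplicates normalized and fitted to a dose-response curve.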

[2] = Cytotoxicity against mouse […] cells assessed as reduction in cell viability after 48 hrs by MTT assay; format: cell-based; procedure, shortened: as §1
[3] = Selectivity index, ratio of IC50 for HEK293 cells to IC50 for bloodstream form of Trypanosoma brucei brucei Lister 427; format: toxicity; details: human, read-out: Ratio IC50
[4] = Selectivity index, ratio of IC50 for mouse […] cells to IC50 for bloodstream form of Trypanosoma brucei brucei Lister 427; format: toxicity; details: read-out: Ratio IC50
[5] = system: Trypanosoma brucei brucei; assay: Inhibition of tubulin polymerization in Trypanosoma brucei brucei Lister 427 incubated for 7 hrs by Western blot analysis
Procedure, shortened: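 Parasites treated with 0.5% DMSO or different doses of compound for 7 hrs. Cells washed in TDB buffer pH 7.4, then lysed in Pipes pH 6.8 buffer with 0.2% Triton X-100 for 5 mins at 30 °C. Supernatant (soluble) and pellet (polymerized) fractions separated by centrifugation. Lysate from equal cell numbers run on 10% SDS-PAGE, western blot with TAT-1 tubulin antibody.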

Row | Structure (SMILES) | IC50 [1] | IC50 (HEK293) | IC50 [2] | selectivity ratio [3] | selectivity ratio [4] | inhibition [5]
1 | CCCCCCOc1cc(NC(=O)c2ccc(C(F)(F)F)cc2C(F)(F)F)ccc1N(C)S(C)(=O)=O | 30.1 µM | > 500 µM | > 500 µM | > 17 | > 17 | –
2 | CN(c1ccc(NC(=O)c2cc(C(F)(F)F)cc(C(F)(F)F)c2)cc1OCc1ccc(C(F)(F)F)cc1)S(=O)(=O)Cc1ccccc1 | 3.39 µM | 293 µM | > 500 µM | > 147 | 86 | –
3 | CN(c1ccc(NC(=O)c2ccc(C(F)(F)F)cc2C(F)(F)F)cc1OCc1cccc(C(F)(F)F)c1)S(C)(=O)=O | 8.42 µM | 80.6 µM | > 500 µM | 10 | > 59 | –
4 | Cc1ccc(C(F)(F)F)cc1COc1cc(NC(=O)c2cc(C(F)(F)F)cc(C(F)(F)F)c2)ccc1N(C)S(C)(=O)=O | 15.6 µM | > 500 µM | > 500 µM | > 32 | > 32 | –
5 | CN(c1ccc(NC(=O)c2cc(C(F)(F)F)cc(C(F)(F)F)c2)cc1OCc1ccccc1C(F)(F)F)S(C)(=O)=O | 9.85 µM | > 500 µM | > 500 µM | > 51 | > 51 | –
6 | CN(c1ccc(NC(=O)c2cc(C(F)(F)F)cc(C(F)(F)F)c2)cc1OCc1ccccc1C(F)(F)F)S(=O)(=O)Cc1ccccc1 | 7.13 µM | > 500 µM | > 500 µM | > 70 | > 70 | –
7 | Cc1ccc(C(F)(F)F)cc1COc1cc(NC(=O)c2ccc(C(F)(F)F)cc2C(F)(F)F)ccc1N(C)S(C)(=O)=O | 13 µM | 102 µM | > 500 µM | 8 | > 38 | –
8 | CN(c1ccc(NC(=O)c2cc(C(F)(F)F)cc(C(F)(F)F)c2)cc1OCc1cccc(C(=N)N)c1)S(C)(=O)=O | > 50 µM | > 500 µM | > 500 µM | > 10 | > 10 | –
9 | CN(c1ccc(NC(=O)c2cc(C(F)(F)F)cc(C(F)(F)F)c2)cc1OCc1cccc(C(F)(F)F)c1)S(=O)(=O)Cc1ccccc1 | 2.08 µM | 59.8 µM | 69.5 µM | 33 | 29 | –
10 | CN(c1ccc(NC(=O)c2ccc(C(F)(F)F)cc2C(F)(F)F)cc1OCc1ccccc1C(F)(F)F)S(=O)(=O)Cc1ccccc1 | 10.5 µM | > 500 µM | 158 µM | 15 | > 48 | –
11 | CN(c1ccc(NC(=O)c2ccc(C(F)(F)F)cc2C(F)(F)F)cc1OCc1ccccc1C(F)(F)F)S(C)(=O)=O | 13.3 µM | 34.8 µM | > 500 µM | 3 | > 38 | –
12 | Cc1ccc(C)c(COc2cc(Nc3nccc(N)n3)ccc2N(C)S(C)(=O)=O)c1 | > 50 µM | > 500 µM | > 500 µM | > 10 | > 10 | –
13 | CN(c1ccc(NC(=O)c2cc(C(F)(F)F)cc(C(F)(F)F)c2)cc1OCc1cccc(C(F)(F)F)c1)S(C)(=O)=O | 8.58 µM | 54 µM | > 500 µM | 6 | > 58 | –
14 | CN(c1ccc(NC(=O)c2ccc(C(F)(F)F)cc2C(F)(F)F)cc1OCc1cccc(C(F)(F)F)c1)S(=O)(=O)Cc1ccccc1 | 1.78 µM | 176 µM | 20.5 µM | 12 | 99 | –
15 | CN(c1ccc(NC(=O)c2ccc(C#N)cc2)cc1OCc1ccc(C(F)(F)F)cc1)S(=O)(=O)Cc1ccccc1 | 0.07 µM | > 500 µM | > 500 µM | > 7140 | > 7140 | Dose-dependent effect
16 | CCCCCCOc1cc(NC(=O)c2cc(C(F)(F)F)cc(C(F)(F)F)c2)ccc1N(C)S(=O)(=O)Cc1ccccc1 | 7.81 µM | 69.9 µM | 13.3 µM | 2 | 9 | –
17 | CCCCCCOc1cc(NC(=O)c2cc(C(F)(F)F)cc(C(F)(F)F)c2)ccc1N(C)S(C)(=O)=O | 23 µM | > 500 µM | > 500 µM | > 22 | > 22 | –
18 | CCS(=O)(=O)N(C)c1ccc(NC(=O)c2ccc3c(c2)OCO3)cc1OCc1cccc(C#N)c1 | 23.5 µM | > 500 µM | > 500 µM | > 21 | > 21 | –
